Measurements published in ChEMBL document CHEMBL3259652, “Design and synthesis of novel 5,6-disubstituted pyridine-2,3-dione-3-thiosemicarbazone derivatives as potential anticancer agents” (Eur J Med Chem, 2014).

Assays:
Format in all cases: functional, cell-based
[1] = tested on: MCF7; test: Antiproliferative activity against human MCF7 cells after 72 hrs by MTT assay; settings: MCF7, 72 h
Procedure, shortened: (§1)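 Log-phase cells seeded at 2 × 10⁴ cells/ml, 24 h at 37 °C in 5% CO₂, then exposed to compounds for 72 h at 37 °C. MTT (5 mg/ml) added for 4 h, medium discarded, formazan dissolved in DMSO, absorbance read at 570 nm. Each concentration in triplicate, experiment repeated three times. IC50 from dose-response curves of inhibition ratio versus untreated control.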

[2] = tested on: HCT-116; test: Antiproliferative activity against human HCT116 cells after 72 hrs by MTT assay; settings: HCT-116, 72 h; procedure, shortened: as §1
[3] = Antiproliferative activity against human Bel7402 cells after 72 hrs by MTT assay; settings: Bel-7402, 72 h; procedure, shortened: as §1

SMILES | IC50 [1] | IC50 [2] | IC50 [3]
NC(=S)N/N=C1/C=C(Nc2ccc(F)cc2)C(Nc2ccc(F)cc2)=NC1=O | 1.12 µM | 3.72 µM | 3.66 µM
NC(=S)N/N=C1/C=C(Nc2ccc(Br)cc2)C(Nc2ccc(Br)cc2)=NC1=O | 2.58 µM | 2.15 µM | 5.84 µM
CCOc1ccc(NC2=C/C(=N/NC(N)=S)C(=O)N=C2Nc2ccc(OCC)cc2)cc1 | 13.7 µM | 21.3 µM | 31 µM
NC(=S)N/N=C1/C=C(Nc2ccc(Cl)cc2)C(Nc2ccc(Cl)cc2)=NC1=O | 1.37 µM | 0.19 µM | 0.82 µM
NC(=S)N/N=C1/C=C(Nc2ccccc2)C(Nc2ccccc2)=NC1=O | 7.11 µM | 24.7 µM | 11.9 µM
COc1cccc(NC2=C/C(=N/NC(N)=S)C(=O)N=C2Nc2cccc(OC)c2)c1 | > 50 µM |  | 
NC(=S)N/N=C1/C=C(Nc2cccc([N+](=O)[O-])c2)C(Nc2cccc([N+](=O)[O-])c2)=NC1=O | 11.1 µM | 19.4 µM | 8.11 µM
N/C(=N\N=C1\C=C(Nc2cccc(Cl)c2)C(Nc2cccc(Cl)c2)=NC1=O)SCc1ccccc1 | 15.2 µM | 11.7 µM | 7.16 µM
Cc1cccc(NC2=C/C(=N/NC(N)=S)C(=O)N=C2Nc2cccc(C)c2)c1 | 0.15 µM | 8.65 µM | 2.73 µM
COc1ccccc1NC1=C/C(=N/N=C(\N)SCc2ccccc2)C(=O)N=C1Nc1ccccc1OC | 8.34 µM | 14.5 µM | 13.1 µM
COc1ccc(NC2=C/C(=N/NC(N)=S)C(=O)N=C2Nc2ccc(OC)cc2)cc1 | 10.4 µM | 22.4 µM | 17.8 µM
Cc1ccccc1NC1=C/C(=N/NC(N)=S)C(=O)N=C1Nc1ccccc1C | 0.58 µM | 1.52 µM | 1.71 µM
Cc1ccccc1NC1=C/C(=N/N=C(\N)SCc2ccccc2)C(=O)N=C1Nc1ccccc1C | 16.3 µM | 13.8 µM | 17.1 µM
COc1ccccc1NC1=C/C(=N/NC(N)=S)C(=O)N=C1Nc1ccccc1OC | 10.2 µM | 20.8 µM | 13.4 µM
NC(=S)N/N=C1/C=C(Nc2cccc(Cl)c2)C(Nc2cccc(Cl)c2)=NC1=O | 0.63 µM | 3.38 µM | 2.19 µM
Cc1ccc(NC2=C/C(=N/N=C(\N)SCc3ccccc3)C(=O)N=C2Nc2ccc(C)cc2)cc1 | 13.4 µM | 8.27 µM | 7.68 µM
N/C(=N\N=C1\C=C(Nc2ccc(F)cc2)C(Nc2ccc(F)cc2)=NC1=O)SCc1ccccc1 | 7.58 µM | 11.5 µM | 7.69 µM
NC(=S)N/N=C1/C=C(Nc2ccccc2Cl)C(Nc2ccccc2Cl)=NC1=O | 3.49 µM | 3.54 µM | 3.42 µM
Cc1cccc(NC2=C/C(=N/N=C(\N)SCc3ccccc3)C(=O)N=C2Nc2cccc(C)c2)c1 | 9.34 µM | 12.8 µM | 8.72 µM
N/C(=N\N=C1\C=C(Nc2ccc(Cl)cc2)C(Nc2ccc(Cl)cc2)=NC1=O)SCc1ccccc1 | 7.72 µM | 9.6 µM | 17.3 µM
O=c1[nH]cc(F)c(=O)[nH]1 [FLUOROURACIL] | 7.08 µM | 10.5 µM | 11.1 µM
Cc1ccc(NC2=C/C(=N/NC(N)=S)C(=O)N=C2Nc2ccc(C)cc2)cc1 | 3.06 µM | 7.04 µM | 4.33 µM
